Converted amounts (≈) assume the structure as drawn. The source made the active and inactive calls. The calls are words filed in the database; no cut-off is given here.
Assays:
Salmonella typhimurium = assay: Antimicrobial activity against Salmonella typhimurium ATCC 14028 assessed as zone of inhibition at 30 uL for 24 hrs at 37 degC by disk diffusion test; assay type: functional, organism-based; details: Salmonella enterica subsp. enterica serovar Typhimurium
Procedure, shortened: (§1)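 Compound (30 µL of a fresh 1000 µg/mL DMSO stock) goes into a 6 mm well cut in Mueller Hinton agar inoculated with 0.1 mL broth culture adjusted to 0.5 McFarland (about 1×10^8 cells/mL). Plates are incubated 24 h at 37 °C, then zone of inhibition diameter is measured in mm.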

Micrococcus luteus = assay: Antimicrobial activity against Micrococcus luteus ATCC 9341 assessed as zone of inhibition at 30 uL for 24 hrs at 30 degC by disk diffusion test; assay type: functional, organism-based
Procedure, shortened: (§2)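 Agar well diffusion on Mueller Hinton agar seeded with 0.1 mL broth culture (18–24 h), adjusted to 0.5 McFarland (about 1×10^8 bacteria or 1×10^6 yeast cells/mL). A 6 mm well is filled with 30 µL of compound from a fresh 1000 µg/mL DMSO stock. Plates are held at 30 °C for 24 h and inhibition zone diameter is read in mm.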

Staphylococcus aureus = assay: Antimicrobial activity against Staphylococcus aureus ATCC 25923 assessed as zone of inhibition at 30 uL for 24 hrs at 37 degC by disk diffusion test; assay type: functional, organism-based; procedure, shortened: as §1
[1] = test system: Staphylococcus epidermidis; assay: Antimicrobial activity against Staphylococcus epidermidis ATCC 12228 assessed as zone of inhibition at 30 uL for 24 hrs at 37 degC by disk diffusion test; assay type: functional, organism-based; procedure, shortened: as §1
Klebsiella pneumoniae = assay: Antimicrobial activity against Klebsiella pneumoniae ATCC 13882 assessed as zone of inhibition at 30 uL for 24 hrs at 37 degC by disk diffusion test; assay type: functional, organism-based; procedure, shortened: as §1
Pseudomonas aeruginosa = assay: Antimicrobial activity against Pseudomonas aeruginosa ATCC 35032 assessed as zone of inhibition at 30 uL for 24 hrs at 37 degC by disk diffusion test; assay type: functional, organism-based; procedure, shortened: as §1
Proteus vulgaris = assay: Antimicrobial activity against Proteus vulgaris ATCC 33420 assessed as zone of inhibition at 30 uL for 24 hrs at 37 degC by disk diffusion test; assay type: functional, organism-based; procedure, shortened: as §1
Enterococcus faecalis = assay: Antimicrobial activity against Enterococcus faecalis ATCC 29212 assessed as zone of inhibition at 30 uL for 24 hrs at 37 degC by disk diffusion test; assay type: functional, organism-based; procedure, shortened: as §1
Bacillus cereus [2] = assay: Antimicrobial activity against Bacillus cereus ATCC 11778 assessed as zone of inhibition at 30 uL for 24 hrs at 30 degC by disk diffusion test; assay type: functional; procedure, shortened: as §2
Bacillus subtilis [3] = assay: Antimicrobial activity against Bacillus subtilis ATCC 6633 assessed as zone of inhibition at 30 uL for 24 hrs at 30 degC by disk diffusion test; assay type: functional; procedure, shortened: as §2
Bacillus thuringiensis [4] = assay: Antimicrobial activity against Bacillus thuringiensis assessed as zone of inhibition at 30 uL for 24 hrs at 30 degC by disk diffusion test; assay type: functional; procedure, shortened: as §2
Candida albicans = assay: Antimicrobial activity against Candida albicans ATCC 10231 assessed as zone of inhibition at 30 uL for 24 hrs at 30 degC by disk diffusion test; assay type: functional, organism-based; procedure, shortened: as §2
Cyberlindnera jadinii = assay: Antimicrobial activity against Candida utilis ATCC 9950 assessed as zone of inhibition at 30 uL for 24 hrs at 30 degC by disk diffusion test; assay type: functional, organism-based; procedure, shortened: as §2
Candida tropicalis = assay: Antimicrobial activity against Candida tropicalis assessed as zone of inhibition at 30 uL for 24 hrs at 30 degC by disk diffusion test; assay type: functional, organism-based; procedure, shortened: as §2
Nakaseomyces glabratus = assay: Antimicrobial activity against Candida glabrata assessed as zone of inhibition at 30 uL for 24 hrs at 30 degC by disk diffusion test; assay type: functional, organism-based; procedure, shortened: as §2
Saccharomyces cerevisiae = assay: Antimicrobial activity against Saccharomyces cerevisiae ATCC 9763 assessed as zone of inhibition at 30 uL for 24 hrs at 30 degC by disk diffusion test; assay type: functional, organism-based; procedure, shortened: as §2
Bacillus cereus [5] = assay: Antimicrobial activity against Bacillus cereus ATCC 11778 for 24 hrs by microdillution method; assay type: functional
Procedure, shortened: (§3)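 Broth microdilution. Compound is dissolved in DMSO (2 mg/mL) and diluted in Mueller Hinton broth as two-fold serial dilutions from 256 to 0.125 µg/mL. Bacteria are pre-grown in nutrient broth at 30 °C, and the final inoculum is about 10^6 cfu/mL. Tests are incubated 37 °C for 24 h. MIC is the lowest concentration giving complete inhibition. Streptomycin is the positive control.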

Bacillus subtilis [6] = assay: Antimicrobial activity against Bacillus subtilis ATCC 6633 for 24 hrs by microdillution method; assay type: functional; procedure, shortened: as §3
Bacillus thuringiensis [7] = assay: Antimicrobial activity against Bacillus thuringiensis for 24 hrs by microdillution method; assay type: functional; procedure, shortened: as §3
HL-60 [8] = assay: Antiproliferative activity against human HL60 cells after 24 and 72 hrs by MTT assay; assay type: functional, cell-based
Procedure, shortened: (§4)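 ATCC human cell lines are kept in RPMI, DMEM or McCoy's 5A with 10–15% heat-inactivated FCS at 37 °C and 5% CO2. They are seeded at 1×10^4–1×10^5 cells/mL in 48-well plates and exposed to 0.5, 10, 20 or 40 µM. Viability is read by MTT (590 nm) at 24 and 72 h. Growth is expressed relative to untreated cells and IC50 is fitted, in triplicate.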

HT-29 [9] = assay: Antiproliferative activity against human HT-29 cells after 24 and 72 hrs by MTT assay; assay type: functional, cell-based; procedure, shortened: as §4
Caco-2 [10] = assay: Antiproliferative activity against human Caco2 cells after 24 and 72 hrs by MTT assay; assay type: functional, cell-based; procedure, shortened: as §4
[11] = Antiproliferative activity against human Saos2 cells after 24 and 72 hrs by MTT assay; assay type: functional, cell-based; details: SAOS-2; procedure, shortened: as §4
MCF7 [12] = assay: Antiproliferative activity against human MCF7 cells after 24 and 72 hrs by MTT assay; assay type: functional, cell-based; procedure, shortened: as §4
HeLa [13] = assay: Antiproliferative activity against human HeLa cells after 24 and 72 hrs by MTT assay; assay type: functional, cell-based; procedure, shortened: as §4
HL-60 [14] = assay: Induction of apoptosis in human HL60 cells at 20 uM after 48 hrs by Hoechst 33258/propidium iodide staining based phase contrast microscopic analysis; assay type: functional
Procedure, shortened: (§5)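 Cells in 48-well plates treated with 0.5, 10, 20 or 40 µM for 24 and 48 h. Values are read at 48 h, 20 µM for test agents and 0.5 µM for controls. Staining is Hoechst 33258/propidium iodide double staining with fluorescence microscopy. Blue nuclei are viable or early-to-mid apoptotic, and pink nuclei are late apoptotic or necrotic. Apoptosis and necrosis are scored from chromatin condensation as % of cells. Cells are grown at 37 °C in 5% CO2 in RPMI, DMEM or McCoy's 5A with 10–15% heat-inactivated FCS.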

HT-29 [15] = assay: Induction of apoptosis in human HT-29 cells at 20 uM after 48 hrs by Hoechst 33258/propidium iodide staining based phase contrast microscopic analysis; assay type: functional; procedure, shortened: as §5
Caco-2 [16] = assay: Induction of apoptosis in human Caco2 cells at 20 uM after 48 hrs by Hoechst 33258/propidium iodide staining based phase contrast microscopic analysis; assay type: functional; procedure, shortened: as §5
SAOS-2 [17] = assay: Induction of apoptosis in human Saos2 cells at 20 uM after 48 hrs by Hoechst 33258/propidium iodide staining based phase contrast microscopic analysis; assay type: functional; procedure, shortened: as §5
MCF7 [18] = assay: Induction of apoptosis in human MCF7 cells at 20 uM after 48 hrs by Hoechst 33258/propidium iodide staining based phase contrast microscopic analysis; assay type: functional; procedure, shortened: as §5
HeLa [19] = assay: Induction of apoptosis in human HeLa cells at 20 uM after 48 hrs by Hoechst 33258/propidium iodide staining based phase contrast microscopic analysis; assay type: functional; procedure, shortened: as §5
HL-60 [20] = assay: Induction of necrosis in human HL60 cells at 20 uM after 48 hrs by Hoechst 33258/propidium iodide staining based phase contrast microscopic analysis; assay type: functional; procedure, shortened: as §5
HT-29 [21] = assay: Induction of necrosis in human HT-29 cells at 20 uM after 48 hrs by Hoechst 33258/propidium iodide staining based phase contrast microscopic analysis; assay type: functional; procedure, shortened: as §5
Caco-2 [22] = assay: Induction of necrosis in human Caco2 cells at 20 uM after 48 hrs by Hoechst 33258/propidium iodide staining based phase contrast microscopic analysis; assay type: functional; procedure, shortened: as §5
SAOS-2 [23] = assay: Induction of necrosis in human Saos2 cells at 20 uM after 48 hrs by Hoechst 33258/propidium iodide staining based […] microscopic analysis; assay type: functional; procedure, shortened: as §5
MCF7 [24] = assay: Induction of necrosis in human MCF7 cells at 20 uM after 48 hrs by Hoechst 33258/propidium iodide staining based phase contrast microscopic analysis; assay type: functional; procedure, shortened: as §5
HeLa [25] = assay: Induction of necrosis in human HeLa cells at 20 uM after 48 hrs by Hoechst 33258/propidium iodide staining based phase contrast microscopic analysis; assay type: functional; procedure, shortened: as §5
Escherichia coli = assay: Antimicrobial activity against Escherichia coli ATCC 25922 assessed as zone of inhibition at 30 uL for 24 hrs at 37 degC by disk diffusion test; assay type: functional, organism-based; procedure, shortened: as §1

Compound | diameter of the inhibition zone (DIZ) (Salmonella typhimurium) | diameter of the inhibition zone (DIZ) (Micrococcus luteus) | diameter of the inhibition zone (DIZ) (Staphylococcus aureus) | diameter of the inhibition zone (DIZ) [1] | diameter of the inhibition zone (DIZ) (Klebsiella pneumoniae) | diameter of the inhibition zone (DIZ) (Pseudomonas aeruginosa) | diameter of the inhibition zone (DIZ) (Proteus vulgaris) | diameter of the inhibition zone (DIZ) (Enterococcus faecalis) | diameter of the inhibition zone (DIZ) (Bacillus cereus [2]) | diameter of the inhibition zone (DIZ) (Bacillus subtilis [3]) | diameter of the inhibition zone (DIZ) (Bacillus thuringiensis [4]) | diameter of the inhibition zone (DIZ) (Candida albicans) | diameter of the inhibition zone (DIZ) (Cyberlindnera jadinii) | diameter of the inhibition zone (DIZ) (Candida tropicalis) | diameter of the inhibition zone (DIZ) (Nakaseomyces glabratus) | diameter of the inhibition zone (DIZ) (Saccharomyces cerevisiae) | MIC (Bacillus thuringiensis [7]) | IC50 (HL-60 [8]) [µM] | IC50 (HT-29 [9]) [µM] | IC50 (Caco-2 [10]) [µM] | also measured
CC(=O)O[C@H]1CC[C@]2(C)[C@H]3CC=C4[C@@H]5CC(C)(C)CC[C@]5(C(=O)OCc5ccccc5)CC[C@@]4(C)[C@]3(C)CC[C@H]2[C@]1(C)C=O | inactive | inactive | inactive | inactive | inactive | inactive | inactive | inactive | inactive | inactive | inactive | inactive | inactive | inactive | inactive | inactive | inactive | 6.74 | 10.3 | 51.1 | MIC (Bacillus cereus [5]): inactive; MIC (Bacillus subtilis [6]): inactive; IC50 [11]: 10.7 µM; IC50 (MCF7 [12]): 65.2 µM; IC50 (HeLa [13]): 287 µM; Activity (HL-60 [14]): 3%; Activity (HT-29 [15]): 0.7%; Activity (Caco-2 [16]): 1%; Activity (SAOS-2 [17]): 0%; Activity (MCF7 [18]): 5%; Activity (HeLa [19]): 2%; Activity (HL-60 [20]): 51%; Activity (HT-29 [21]): 29%; Activity (Caco-2 [22]): 37%; Activity (SAOS-2 [23]): 45%; Activity (MCF7 [24]): 36%; Activity (HeLa [25]): 68%; diameter of the inhibition zone (DIZ) (Escherichia coli): inactive
CC(=O)O[C@H]1CC[C@]2(C)[C@H]3CC=C4[C@@H]5CC(C)(C)CC[C@]5(C(=O)O)CC[C@@]4(C)[C@]3(C)CC[C@H]2[C@]1(C)/C=N\O | inactive | inactive | inactive | inactive | inactive | inactive | inactive | inactive | 12 mm | 13 mm | 12 mm | inactive | inactive | inactive | inactive | inactive | 64 µg/mL (≈ 121 µM) | 5.98 | 6.71 | 28.2 | MIC (Bacillus cereus [5]; ATCC 11778, 24 h): 64 µg/mL (≈ 121 µM); MIC (Bacillus subtilis [6]; ATCC 6633, 24 h): 32 µg/mL (≈ 60.6 µM); IC50 [11]: 8.95 µM; IC50 (MCF7 [12]): 10.8 µM; IC50 (HeLa [13]): 116 µM; Activity (HL-60 [14]): 6%; Activity (HT-29 [15]): 0.6%; Activity (Caco-2 [16]): 0%; Activity (SAOS-2 [17]): 1%; Activity (MCF7 [18]): 5%; Activity (HeLa [19]): 0%; Activity (HL-60 [20]): 52%; Activity (HT-29 [21]): 28%; Activity (Caco-2 [22]): 17%; Activity (SAOS-2 [23]): 46%; Activity (MCF7 [24]): 55%; Activity (HeLa [25]): 64%; diameter of the inhibition zone (DIZ) (Escherichia coli): inactive

From ChEMBL document CHEMBL3297654, “Synthesis, antimicrobial and cytotoxic activities, and structure-activity relationships of gypsogenin derivatives against human cancer cells” (Eur J Med Chem, 2014)
